Assay results from ChEMBL document CHEMBL3627702, “Navigating CYP1A Induction and Arylhydrocarbon Receptor Agonism in Drug Discovery. A Case History with S1P1 Agonists” (J Med Chem, 2015).

Legend:
Rattus norvegicus [1] = test: Dose normalized AUC in Sprague-Dawley rat at 19 mg/kg, po QD measured on day 1; type: ADME, organism-based; details: in vivo
Procedure, shortened: (§1)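 Male CD rats (226−325 g), n = 3, given the compound once daily by oral gavage for 4 days. Vehicle was 1% (w/v) methylcellulose aq suspension at 3−6 mg/mL, dosed at 5 mL/kg (target 15−30 mg/kg). Tail vein blood was taken on days 1 and 4 up to 24 h postdose. Blood was diluted 1:1 with water, extracted by acetonitrile protein precipitation and analysed by LC−MS/MS against calibration standards in diluted blood.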

CYP1A2 [2] = test: Induction of CYP1A2 mRNA expression in Sprague-Dawley rat hepatic microsomes at 19 mg/kg, po QD for 4 days relative to control; type: ADME, organism-based, Liver; details: read-out: FC
[3] = Cmax in Sprague-Dawley rat at 19 mg/kg, po QD measured on day 4; type: ADME, organism-based; parameters: dose 19 mg/kg, route oral; details: in vivo; procedure, shortened: as §1
[4] = AUC in Sprague-Dawley rat at 19 mg/kg, po QD measured on day 1; type: ADME, organism-based; details: in vivo; procedure, shortened: as §1
[5] = AUC in Sprague-Dawley rat at 19 mg/kg, po QD measured on day 4; type: ADME, organism-based; details: in vivo; procedure, shortened: as §1
[6] = Lipophilicity, log D of the compound at pH 7.4; type: physicochemical; details: buffer
Rattus norvegicus [7] = test: Dose normalized AUC in Sprague-Dawley rat at 19 mg/kg, po QD measured on day 4; type: ADME, organism-based; details: in vivo; procedure, shortened: as §1
CYP1A1 [8] = test: Induction of CYP1A1 mRNA expression in Sprague-Dawley rat hepatic microsomes at 19 mg/kg, po QD for 4 days relative to control; type: ADME, organism-based, Liver; details: read-out: FC
Procedure, shortened: (§2)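 Male CD rats (226–325 g, n = 3) were dosed by oral gavage once daily for 4 days as a 1% w/v aqueous methylcellulose suspension (3–6 mg/mL, 5 mL/kg). At the end of the study, a left lateral liver lobe section was placed in RNALater and homogenised in TRIzol. RNA was purified, DNase-treated and converted to cDNA, and Cyp1a1 was read on low-density TaqMan arrays.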

[9] = Dissociation constant, pKa of the compound; type: physicochemical
[10] = Cmax in Sprague-Dawley rat at 19 mg/kg, po QD measured on day 1; type: ADME, organism-based; parameters: dose 19 mg/kg, route oral; details: in vivo; procedure, shortened: as §1
[11] = AUC in Sprague-Dawley rat at 25 mg/kg, po QD measured on day 4; type: ADME, organism-based; details: in vivo; procedure, shortened: as §1
[12] = Cmax in Sprague-Dawley rat at 25 mg/kg, po QD measured on day 1; type: ADME, organism-based; parameters: dose 25 mg/kg, route oral; details: in vivo; procedure, shortened: as §1
Rattus norvegicus [13] = test: Dose normalized AUC in Sprague-Dawley rat at 25 mg/kg, po QD measured on day 1; type: ADME, organism-based; details: in vivo; procedure, shortened: as §1
CYP1A2 [14] = test: Induction of CYP1A2 mRNA expression in Sprague-Dawley rat hepatic microsomes at 25 mg/kg, po QD for 4 days relative to control; type: ADME, organism-based, Liver; details: read-out: FC
CYP1A1 [15] = test: Induction of CYP1A1 mRNA expression in Sprague-Dawley rat hepatic microsomes at 25 mg/kg, po QD for 4 days relative to control; type: ADME, organism-based, Liver; details: read-out: FC; procedure, shortened: as §2
[16] = AUC in Sprague-Dawley rat at 25 mg/kg, po QD measured on day 1; type: ADME, organism-based; details: in vivo; procedure, shortened: as §1
Rattus norvegicus [17] = test: Dose normalized AUC in Sprague-Dawley rat at 25 mg/kg, po QD measured on day 4; type: ADME, organism-based; details: in vivo; procedure, shortened: as §1
[18] = Cmax in Sprague-Dawley rat at 25 mg/kg, po QD measured on day 4; type: ADME, organism-based; parameters: dose 25 mg/kg, route oral; details: in vivo; procedure, shortened: as §1
Rattus norvegicus [19] = test: Dose normalized AUC in Sprague-Dawley rat at 15 mg/kg, po QD measured on day 4; type: ADME, organism-based; details: in vivo; procedure, shortened: as §1
CYP1A2 [20] = test: Induction of CYP1A2 mRNA expression in Sprague-Dawley rat hepatic microsomes at 15 mg/kg, po QD for 4 days relative to control; type: ADME, organism-based, Liver; details: read-out: FC
[21] = Cmax in Sprague-Dawley rat at 15 mg/kg, po QD measured on day 1; type: ADME, organism-based; parameters: dose 15 mg/kg, route oral; details: in vivo; procedure, shortened: as §1
CYP1A1 [22] = test: Induction of CYP1A1 mRNA expression in Sprague-Dawley rat hepatic microsomes at 15 mg/kg, po QD for 4 days relative to control; type: ADME, organism-based, Liver; details: read-out: FC; procedure, shortened: as §2
[23] = AUC in Sprague-Dawley rat at 15 mg/kg, po QD measured on day 4; type: ADME, organism-based; details: in vivo; procedure, shortened: as §1
[24] = Cmax in Sprague-Dawley rat at 15 mg/kg, po QD measured on day 4; type: ADME, organism-based; parameters: dose 15 mg/kg, route oral; details: in vivo; procedure, shortened: as §1
Rattus norvegicus [25] = test: Dose normalized AUC in Sprague-Dawley rat at 15 mg/kg, po QD measured on day 1; type: ADME, organism-based; details: in vivo; procedure, shortened: as §1
[26] = AUC in Sprague-Dawley rat at 15 mg/kg, po QD measured on day 1; type: ADME, organism-based; details: in vivo; procedure, shortened: as §1
[27] = Cmax in Sprague-Dawley rat at 24 mg/kg, po QD measured on day 4; type: ADME, organism-based; parameters: dose 24 mg/kg, route oral; details: in vivo; procedure, shortened: as §1
[28] = Cmax in Sprague-Dawley rat at 24 mg/kg, po QD measured on day 1; type: ADME, organism-based; parameters: dose 24 mg/kg, route oral; details: in vivo; procedure, shortened: as §1
CYP1A1 [29] = test: Induction of CYP1A1 mRNA expression in Sprague-Dawley rat hepatic microsomes at 24 mg/kg, po QD for 4 days relative to control; type: ADME, organism-based, Liver; details: read-out: FC; procedure, shortened: as §2
[30] = AUC in Sprague-Dawley rat at 24 mg/kg, po QD measured on day 1; type: ADME, organism-based; details: in vivo; procedure, shortened: as §1
[31] = AUC in Sprague-Dawley rat at 24 mg/kg, po QD measured on day 4; type: ADME, organism-based; details: in vivo; procedure, shortened: as §1
CYP1A2 [32] = test: Induction of CYP1A2 mRNA expression in Sprague-Dawley rat hepatic microsomes at 24 mg/kg, po QD for 4 days relative to control; type: ADME, organism-based, Liver; details: read-out: FC
Rattus norvegicus [33] = test: Dose normalized AUC in Sprague-Dawley rat at 24 mg/kg, po QD measured on day 4; type: ADME, organism-based; details: in vivo; procedure, shortened: as §1
Rattus norvegicus [34] = test: Dose normalized AUC in Sprague-Dawley rat at 24 mg/kg, po QD measured on day 1; type: ADME, organism-based; details: in vivo; procedure, shortened: as §1
[35] = Volume of distribution at steady state in CD rat at 1 mg/kg, iv; type: ADME, organism-based; details: in vivo, read-out: Vdss
Procedure, shortened: (§3)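 Male CD rats cannulated in the femoral and jugular veins, n = 3, crossover design. Day 1: 1 h iv infusion at 1 mg/kg (0.2 mg/mL in ≤5% DMSO/≥95% 10% Kleptose in saline, 5 mL/kg/h). Day 2: oral gavage at 3 mg/kg (0.6 mg/mL in 1% methylcellulose, 5 mL/kg). Blood assayed by LC–MS/MS after acetonitrile precipitation.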

[36] = Oral bioavailability in CD rat at 3 mg/kg; type: ADME, organism-based; details: in vivo; procedure, shortened: as §3
[37] = Blood clearance in CD rat at 1 mg/kg, iv; type: ADME, organism-based
Procedure, shortened: (§4)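 Male CD rats carried femoral vein (dosing) and jugular vein (sampling) cannulae and recovered at least 2 days. They received a 1 h iv infusion at 5 mL kg−1 h−1, target 1 mg/kg, at 0.2 mg/mL in DMSO/10% Kleptose in saline (≤5%:≥95%). pH was adjusted to 8.0 if needed and the solution filtered. Definitive studies used n = 3 in crossover; others used single animals.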

[38] = Half life in CD rat at 1 mg/kg, iv; type: ADME, organism-based; details: in vivo; procedure, shortened: as §4

Cc1c(-c2nnc(-c3ccc(OC(C)C)c(C#N)c3)s2)ccc2c1CCN(C(CO)CO)C2
AUC/dose (Rattus norvegicus [1]): 61 kg·min/L | fold induction at 96 h (CYP1A2 [2]): 1 | Cmax [3]: 2320 ng/mL | AUC [4]: 19100 ng·h/mL | AUC [5]: 27800 ng·h/mL | logD [6]: 2.33 | AUC/dose (Rattus norvegicus [7]): 89 kg·min/L | fold induction at 96 h (CYP1A1 [8]): 1.7 | pKa [9]: 7.2 | Cmax [10]: 1750 ng/mL

Cc1c(-c2noc(-c3ccc(OC(C)C)c(C#N)c3)n2)ccc2c1CCN(C[C@@H](O)CO)CC2
AUC/dose (Rattus norvegicus [1]): 65 kg·min/L | fold induction at 96 h (CYP1A2 [2]): 1.7 | Cmax [3]: 1530 ng/mL | AUC [4]: 20800 ng·h/mL | AUC [5]: 26000 ng·h/mL | logD [6]: 2.36 | AUC/dose (Rattus norvegicus [7]): 83 kg·min/L | fold induction at 96 h (CYP1A1 [8]): 126 | pKa [9]: 8.4 | Cmax [10]: 1290 ng/mL

Cc1c(-c2noc(-c3ccc(OC(C)C)c(C#N)c3)n2)ccc2c1CCN(C[C@H](O)CO)CC2
AUC [11]: 15600 ng·h/mL | Cmax [12]: 730 ng/mL | logD [6]: 2.36 | AUC/dose (Rattus norvegicus [13]): 31 kg·min/L | fold induction at 96 h (CYP1A2 [14]): 2.2 | pKa [9]: 8.4 | fold induction at 96 h (CYP1A1 [15]): 215 | AUC [16]: 13200 ng·h/mL | AUC/dose (Rattus norvegicus [17]): 38 kg·min/L | Cmax [18]: 870 ng/mL

Cc1c(-c2noc(-c3ccc(OC(C)C)c(C#N)c3)n2)ccc2c1CCN(C(CO)CO)CC2
AUC/dose (Rattus norvegicus [19]): 46 kg·min/L | fold induction at 96 h (CYP1A2 [20]): 1.9 | Cmax [21]: 550 ng/mL | fold induction at 96 h (CYP1A1 [22]): 275 | logD [6]: 2.64 | AUC [23]: 11500 ng·h/mL | Cmax [24]: 670 ng/mL | pKa [9]: 8.2 | AUC/dose (Rattus norvegicus [25]): 36 kg·min/L | AUC [26]: 9100 ng·h/mL

Cc1c(-c2noc(-c3cnc(NC(C)C)c(C#N)c3)n2)ccc2c1CCN(C(CO)CO)CC2
Cmax [27]: 1350 ng/mL | Cmax [28]: 1140 ng/mL | fold induction at 96 h (CYP1A1 [29]): 81 | AUC [30]: 17000 ng·h/mL | AUC [31]: 24900 ng·h/mL | fold induction at 96 h (CYP1A2 [32]): 2 | logD [6]: 2.44 | AUC/dose (Rattus norvegicus [33]): 63 kg·min/L | AUC/dose (Rattus norvegicus [34]): 43 kg·min/L | pKa [9]: 8.3

CC(C)Nc1ncc(-c2nc(-c3ccc4c(c3)CCN(C(CO)CO)CC4)no2)cc1C#N
Cmax [27]: 1220 ng/mL | Vd [35]: 10.9 L/kg | Cmax [28]: 1010 ng/mL | fold induction at 96 h (CYP1A1 [29]): 100 | AUC [30]: 15300 ng·h/mL | AUC [31]: 21300 ng·h/mL | fold induction at 96 h (CYP1A2 [32]): 2 | bioavailability [36]: 67% | clearance [37]: 22 mL/min/kg | half-life [38]: 8.1 h | logD [6]: 2.63 | AUC/dose (Rattus norvegicus [33]): 55 kg·min/L | AUC/dose (Rattus norvegicus [34]): 38 kg·min/L | pKa [9]: 8.1
